The values that follow come from ChEMBL document CHEMBL3045046, “Synthesis, herbicidal activities, and 3D-QSAR of 2-cyanoacrylates containing aromatic methylamine moieties” (J Agric Food Chem, 2008).

What all share (format): functional
Test [1] has as its system Medicago sativa. The test can be described thus: Herbicidal activity against Medicago sativa (alfalfa) assessed as inhibition of herb growth at 1.5 kg/ha during postemergence treatment protocol. The settings on record: post-emergence, read-out: GI.
For test [2], the system named is Digitaria sanguinalis. The test can be described thus: Herbicidal activity against hairy Digitaria sanguinalis (hairy crabgrass) assessed as inhibition of herb growth at 1.5 kg/ha during preemergence treatment protocol. The settings on record: pre-emergence, read-out: GI.
Test [3] has as its system Amaranthus retroflexus. Briefly: Herbicidal activity against Amaranthus retroflexus assessed as inhibition of herb growth at 1.5 kg/ha during postemergence treatment protocol. The settings on record: post-emergence, read-out: GI.
The next test relates to Spinacia oleracea. Briefly: Inhibition of photosynthetic electron transport in Spinacia oleracea (spinach)isolated chloroplasts assessed as inhibition of Hill reaction. In a few lines: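 Chloroplasts from fresh spinach leaves, homogenised in ice-cold pH 7.8 buffer (0.4 M sucrose, 10 mM NaCl, 50 mM Tris-HCl), spun 3 min 120g then 5 min 1000g at 4 °C. Reaction buffer 350 mM NaCl, 10 mM Tris-HCl pH 7.8 with DCPIP; 2 min light (360 µmol m^-2 s^-1), DCPIP reduction at 620 nm. Compounds 0.01 mg/L–0.3 mg/mL in […]/water, ≥triplicate; IC50 by log-linear regression.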

Test [4] concerns Brassica napus. Briefly: Herbicidal activity against Brassica napus (oilseed rape) assessed as inhibition of herb growth at 1.5 kg/ha during preemergence treatment protocol. The settings on record: pre-emergence, read-out: GI.
Test [5] concerns Medicago sativa. The test can be described thus: Herbicidal activity against Medicago sativa (alfalfa) assessed as inhibition of herb growth at 1.5 kg/ha during preemergence treatment protocol. Particulars: pre-emergence, read-out: GI.
The subject of test [6] is Amaranthus retroflexus. Briefly: Herbicidal activity against Amaranthus retroflexus assessed as inhibition of herb growth at 1.5 kg/ha during preemergence treatment protocol. The settings on record: pre-emergence, read-out: GI.
Test [7] deals with Brassica napus. Briefly: Herbicidal activity against Brassica napus (oilseed rape) assessed as inhibition of herb growth at 1.5 kg/ha during postemergence treatment protocol. Particulars: post-emergence, read-out: GI.
In test [8] the test system is Digitaria sanguinalis. Briefly: Herbicidal activity against hairy Digitaria sanguinalis (hairy crabgrass) assessed as inhibition of herb growth at 1.5 kg/ha during postemergence treatment protocol. The settings on record: post-emergence, read-out: GI.
The mark [9] stands for this setting: Spinacia oleracea, read-out: pIC50 (converted).

SMILES strings stand for the structures.

Turning to `CCOCCOC(=O)/C(C#N)=C(\NCc1ccc(Br)nc1)SC`, the inhibition of growth at 1500 g/ha with Medicago sativa [1] stood at 59.9%; with Digitaria sanguinalis [2] it was 0%; with Amaranthus retroflexus [3], 100%; with Brassica napus [4], 23.9%; in the test with Medicago sativa [5], 12%; in the test with Amaranthus retroflexus [6] it was 91.9%. Besides, the inhibition of growth at 1500 g/ha in the test on Brassica napus [7] was determined as 100%; with Digitaria sanguinalis [8] it was 60%. Besides, the IC50 was 0.084 ppm with Spinacia oleracea and 83.2 nM in the test with Spinacia oleracea (setting [9]).
On to `CCOCCOC(=O)/C(C#N)=C(/CC)NCc1ccc(Br)nc1`, for which the inhibition of growth at 1500 g/ha in the test with Medicago sativa [1] is 77.8%; with Digitaria sanguinalis [2], 18.8%; in the test on Amaranthus retroflexus [3], 100%; in the test on Brassica napus [4], 71.9%; with Medicago sativa [5] it was 28.8%; with Amaranthus retroflexus [6], 21.6%. Besides, the inhibition of growth at 1500 g/ha with Brassica napus [7] was 100%; in the test with Digitaria sanguinalis [8], 95.2%. In addition, the IC50 was 0.335 ppm with Spinacia oleracea and 339 nM with Spinacia oleracea (setting [9]).
Turning to `CCOCCOC(=O)/C(C#N)=C(\NCc1ccc(Br)nc1)C(C)C`, the inhibition of growth at 1500 g/ha in the test on Medicago sativa [1] amounted to 32.1%; in the test with Digitaria sanguinalis [2], 16.8%; with Amaranthus retroflexus [3], 97.8%; in the test with Brassica napus [4] it was 68.7%; with Medicago sativa [5], 0%; with Amaranthus retroflexus [6], 48.6%. Also, the figures for the inhibition of growth at 1500 g/ha in the test with Brassica napus [7] and in the test with Digitaria sanguinalis [8] were 100% and 42.4%, respectively. The IC50 is 0.099 ppm with Spinacia oleracea and 100 nM in the test with Spinacia oleracea (setting [9]).
Consider `CCOCCOC(=O)/C(C#N)=C(\NCc1ccc(N(C)C)nc1)SC`, for which the inhibition of growth at 1500 g/ha in the test with Medicago sativa [1] amounted to 51.6%; in the test on Digitaria sanguinalis [2], 28.7%; in the test with Amaranthus retroflexus [3] it was 80.9%; in the test on Brassica napus [4], 37.4%; with Medicago sativa [5], 0%; with Amaranthus retroflexus [6], 13.5%. In addition, the inhibition of growth at 1500 g/ha came out at 100% with Brassica napus [7] and 45.6% in the test with Digitaria sanguinalis [8]. Also, the IC50 with Spinacia oleracea is 0.292 ppm; in the test on Spinacia oleracea (setting [9]) it was 295 nM.
Turning to `CCOCCOC(=O)/C(C#N)=C(\NCc1ccc(Cl)cc1)C(C)C`, the inhibition of growth at 1500 g/ha was found to be 68.9% with Medicago sativa [1]; 12.9% in the test with Digitaria sanguinalis [2]; 100% in the test with Amaranthus retroflexus [3]; 4.4% in the test with Brassica napus [4]; 0% in the test on Medicago sativa [5]; 40.5% with Amaranthus retroflexus [6]. Moreover, the inhibition of growth at 1500 g/ha in the test with Brassica napus [7] stood at 100%; with Digitaria sanguinalis [8] it was 46.4%. For the same molecule, the IC50 is 0.043 ppm in the test on Spinacia oleracea and 42.7 nM in the test on Spinacia oleracea (setting [9]).
For `CCOCCOC(=O)/C(C#N)=C(\NCc1ccc(Cl)cc1)SC`, the inhibition of growth at 1500 g/ha in the test with Medicago sativa [1] came to 12.9%; in the test on Digitaria sanguinalis [2] it was 24.8%; in the test on Amaranthus retroflexus [3] it was 100%; in the test on Brassica napus [4] it was 24.9%; with Medicago sativa [5], 0%; with Amaranthus retroflexus [6], 59.4%. The inhibition of growth at 1500 g/ha in the test with Brassica napus [7] worked out at 100%; with Digitaria sanguinalis [8], 31.2%. For the same molecule, the IC50 was 0.026 ppm in the test on Spinacia oleracea and 25.7 nM with Spinacia oleracea (setting [9]).
Regarding `CCOCCOC(=O)/C(C#N)=C(\NCc1ccc(Cl)nc1)SC`, the inhibition of growth at 1500 g/ha was 41.3% with Medicago sativa [1]; 18.6% in the test on Digitaria sanguinalis [2]; 100% with Amaranthus retroflexus [3]; 68.9% in the test with Brassica napus [4]; 1.5% with Medicago sativa [5]; 13.7% with Amaranthus retroflexus [6]. Further, the inhibition of growth at 1500 g/ha in the test with Brassica napus [7] is 100%; in the test with Digitaria sanguinalis [8], 89.9%. Further, the IC50 is 0.167 ppm with Spinacia oleracea and 166 nM in the test with Spinacia oleracea (setting [9]).
